Published values collected from several papers.
Target: Serine/threonine-protein kinase Nek3 (NEK3, Homo sapiens, UniProt P51956)
Sequence (P51956 1-506, as in one of the studies): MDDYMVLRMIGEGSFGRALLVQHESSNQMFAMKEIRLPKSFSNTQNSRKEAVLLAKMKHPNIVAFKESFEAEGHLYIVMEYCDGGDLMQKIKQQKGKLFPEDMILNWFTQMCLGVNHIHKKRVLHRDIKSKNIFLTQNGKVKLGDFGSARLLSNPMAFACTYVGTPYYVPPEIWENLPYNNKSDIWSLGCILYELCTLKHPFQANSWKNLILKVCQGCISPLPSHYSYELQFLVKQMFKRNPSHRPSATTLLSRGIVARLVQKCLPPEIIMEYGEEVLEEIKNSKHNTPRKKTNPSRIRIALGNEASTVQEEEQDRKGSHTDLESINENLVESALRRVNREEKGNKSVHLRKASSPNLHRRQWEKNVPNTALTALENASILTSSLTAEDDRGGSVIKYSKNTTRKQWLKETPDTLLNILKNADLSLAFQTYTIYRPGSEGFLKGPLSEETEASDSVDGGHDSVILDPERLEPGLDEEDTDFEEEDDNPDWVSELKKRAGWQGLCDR

Cc1ccc(NC(=O)c2ccnc(C(F)(F)F)c2)cc1-c1cc(OCCO)nc(N2CCOCC2)c1  remaining binding (binding; 1 µM): 95%
Cc1cc(O)c(-c2ccc([C@@H](C)CN(C)C)cc2)c2c1[nH]c(=O)c1sccc12  inhibition (enzyme activity; inhibitor; 0.1 µM): -5.15%
C1=C/COCc2cc(ccc2OCCN2CCCC2)Nc2nccc(n2)-c2cccc(c2)COC/1  remaining binding (binding; 0.1 µM): 82%
CCCCC(=O)Nc1ccc(-c2ccc3ncn(CCC)c(=O)c3c2)cn1  remaining binding (binding; competition with immobilised ligand; 0.5 µM): 87%
C=CC(=O)N1CCC[C@@H](n2nc(-c3ccc(Oc4ccccc4)cc3)c3c(N)ncnc32)C1  inhibition (enzyme activity; inhibitor; 1 µM): 5%
CN1CCN(C(=O)c2ccc(NC(=O)Nc3ccc(N(C)c4ccnc(Nc5ccc(CS(C)(=O)=O)cc5)n4)cc3)cc2)CC1  remaining binding (binding; 1 µM): 66%
CC(C)S(=O)(=O)c1ccc2nccc(Nc3ccc4sc(C5CCCC5)nc4c3)c2c1  activity vs control (enzyme activity; inhibitor; 1 µM): 111%
C=CC(=O)N1CCC([C@@H]2CCNc3c(C(N)=O)c(-c4ccc(Oc5ccccc5)cc4)nn32)CC1  inhibition (enzyme activity; inhibitor; 1 µM): 44%
